From PubChem BioAssay
GSK3A inh = inhibitors of human GSK-3 alpha kinase. inhibition, % at 10 µM. 320,000 tested, 0.1% active. AID 2650. ADP-Glo luminescence, 60 min. P49840;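 active = more than half of replicates show inhibition above 20%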;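 also: GST-tagged GSK-3 alpha with peptide substrate and 25 µM ATP; 0% = DMSO neutral wells and 100% = GW8510 positive control wells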
GSK3B inh = blocks human GSK3beta kinase activity. GST-GSK3beta kinase, ADP-Glo luminescence, 60 min; hits give low values. 300,000 tested, 0.038% active. P49841. activity score (negative = inhibition), % at 10 µM;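 active = more than half of replicate wells score below -50%, meaning over 50% inhibition versus plate controls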;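 also: 0% = median DMSO wells and -100% = median GW8510 positive control wells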
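Test system – GST-tagged human GSK3beta kinase, cell-free · Incubation – 60 min enzyme reaction, room temperature · Signal – ADP-Glo luminescence · Also added – peptide substrate and ATP at 25 µM · Controls – DMSO neutral wells and GW8510 at 20 µM as positive · Buffer or medium – Tris/MgCl2 kinase buffer · Measure – Luminescence-derived activity versus plate DMSO and GW8510 wells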
STK33 kinase inh = inhibitors of human STK33 kinase | Q9BYT3 | inhibition, % at 10 µM | 320,000 tested, 0.073% active | purified STK33, MBP phosphorylation, ADP-Glo luminescence;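 active = inhibition at or above 25%, using the most active replicate where run in duplicate; inactive = inhibition below 25%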
DYRK1A inh = inhibitors of rat Dyrk1A kinase; 310,000 tested, 0.43% active; inhibition, % at 12.5 µM; ADP-Glo luminescence, NFATc1 peptide; in the data active = inhibition above about 50%;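 also: plate controls were vehicle with enzyme for no effect and no enzyme for full effect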
Arrestin-AP2 inh = human beta-arrestin and AP2 interaction inhibition | 340,000 tested, 0.31% active | inhibition, % at 10 µM | FITC-arrestin peptide / GST-AP2 beads, flow cytometry; AP2 beta2 appendage carries R879A mutation;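 active = inhibition above a set limit, near 3 SD of compounds lacking own fluorescence, cut at about 54% in these data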;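 also: plate controls were DMSO wells for no effect and 5 µM unlabelled arrestin peptide for full effect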
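Assay system: GST-AP2 R879A bound to glutathione beads, E. coli-expressed; Medium: PBS with 0.05% Tween 20 and 0.1% BSA; Also added: fluorescein-tagged arrestin peptide at 50 nM final; Timing: 12 min plus 1 h, RT; Measured by: flow cytometry, FL1 (488/535 nm); Evaluation: percent drop in bead-associated FITC signal.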
Rin1-Abl PPI inh = inhibitors of human Rin1-Abl protein interaction; 360,000 tested, 0.4% active; TR-FRET Rin1/Abl binding, biochemical; inhibition, % at 7.35 µM; P00519+Q13671; in the data active = inhibition above about 5%, passing the limit was not always enough
Active calls of the source: *; . = no result shown. Rows were chosen to be rich in hits. Some 0.99% of all compounds tested hit in one or more screens of this group.

SMILES	GSK3A inh	GSK3B inh	STK33 kinase inh	DYRK1A inh	Arrestin-AP2 inh	Rin1-Abl PPI inh
Nc1nc(Nc2ccc(Cl)cc2)nc(NCCO)c1[N+](=O)[O-]	55*	-16	3	.	0	-1
CC12CC3(C)CC(C)(C1)CC(C(=O)NCc1ccccn1)(C2)C3	-1	4	-1	-6	37	3
CCN(CC)S(=O)(=O)c1ccc(NC(=O)c2ccc(Sc3nncn3C)c([N+](=O)[O-])c2)cc1	2	3	0	-4	6	-5
COC(=O)C1=C(O)/C(=C\c2ccc(CNS(=O)(=O)c3ccc(Cl)cc3)o2)N=C1C	0	4	3	-3	9	6
Cc1cc(C)n(CCC(=O)N=Nc2c(O)[nH]c3ccc(Br)cc23)n1	73*	-16	0	-3	33	-3
O=C(Nc1ccc(Cl)cc1F)C1CCCN(C2=NS(=O)(=O)c3ccccc32)C1 (configuration not stated)	.	.	.	8	21	2
CCC(C)Nc1nc(N)c([N+](=O)[O-])c(NCCO)n1 (configuration not stated)	73*	-1	1	13	-24	4
CCN(CC)S(=O)(=O)c1ccc(C(=O)NC(=S)N2CCCCC2C)cc1 (configuration not stated)	.	.	.	.	.	1
CCOC(=O)Cc1nnc(NC(=O)COc2ccc(C)cc2)s1	0	-1	27*	3	26	-1
Cc1cccc(Nc2nc(NCCCN3CCOCC3)nc(N)c2[N+](=O)[O-])c1	75*	-74*	5	.	1	-6
CCC1NC(=O)c2cccnc2-n2c1nc1ccc(OC)cc1c2=O (configuration not stated)	.	.	.	.	.	-1
Cc1ccc(-c2oc3ncnc(N)c3c2-c2ccc(C)cc2)cc1	-2	27	0	-2	8	2
COc1ccc([C@H]2CC(=O)C=C(c3ccc(C)c4ccccc34)C2)cc1	3	.	-1	13	3	-2
CN(c1ncnc(N)c1[N+](=O)[O-])C1CCS(=O)(=O)C1 (configuration not stated)	55*	-37	-1	16	8	0
Cc1ccc(/C=N/NC(=O)c2nnn(-c3nonc3N)c2-c2ccc3c(c2)OCO3)s1	0	-3	-1	.	-10	0
N#Cc1c2n(c3c(=S)nc[nH]c13)CCCCC2	102*	-92*	3	29	-5	-5
O=C1CC(c2ccccc2)c2ccccc21 (configuration not stated)	5	-2	-2	3	0	-3
Nc1nc(NCCOCCO)nc(NC2CCCCC2)c1[N+](=O)[O-]	52*	-7	3	20	2	2
CSCCC(NC(=O)c1ccco1)C(=O)N1CC(C)OC(C)C1 (configuration not stated)	1	.	0	3	-4	1
O=C(Nc1ccc(F)cc1F)c1csc(-c2cccs2)n1	2	0	-1	.	18	0
CC(C)CCNc1nc(N)c([N+](=O)[O-])c(NC2CCCCC2)n1	0	0	-1	-3	-20	1
COCCN1C(=O)CCC1(C)C(=O)NC1CCCC1 (configuration not stated)	.	.	.	.	.	3
CCC(=O)NC(c1cccs1)c1ccc2cccnc2c1O (configuration not stated)	-1	-1	.	-7	20	9.8*
CCN(CC(=O)Nc1ccc2c(c1)OCCO2)C(=O)/C=C/c1cccc(Br)c1	-5	2	4	1	-13	1
O=C(CSc1nc2nn(-c3ccccc3)c(=O)c-2c2n1CCCCC2)c1ccc(O)c(O)c1	3	.	0	-5	5	16*
SMILES	GSK3A inh	GSK3B inh	STK33 kinase inh	DYRK1A inh	Arrestin-AP2 inh	Rin1-Abl PPI inh
CC(C)(C)C(=O)NC(=S)Nc1sc2c(c1C(N)=O)CCC2	69*	-5	2	4	37	1
O=C(NC1(O)C(=O)c2ccccc2C1=O)c1ccc(C(F)(F)F)cc1	1	-2	-2	.	5	18*
CCCn1nc(NC(=O)C(C)(C)C)c2cc3cc(OC)ccc3nc21	66*	-42	1	32	3	0
O=C(O)C1Nc2c(O)cc(Cl)c([N+](=O)[O-])c2C2C=CCC12 (configuration not stated)	4	3	14	12	20	14*
CCOc1cccc(-c2c(C(=O)N/N=C/c3ccncc3)nnn2-c2nonc2N)c1	48	5	2	60*	18	0
CC(C)Cn1c(N)c(C(=O)COC(=O)c2ccc(Cl)cc2)c(=O)n(C)c1=O	-4	-1	0	-1	-11	3
O=C(Nc1sccc1C(=O)N1CCOCC1)c1cccnc1	54*	-31	-1	4	5	-2
COc1ccc(C2NCCc3c2[nH]c2ccccc32)cc1CN1CCc2cc(OC)c(OC)cc2C1C (configuration not stated)	.	-2	.	-4	4	7.3*
COc1cccc2c1NC(C(=O)O)C1CC=CC21 (configuration not stated)	1	-3	6	4	8	7.6*
COc1ccccc1Cc1c(-c2cccc(Cl)c2)nc2ccc(C)cn12	.	.	.	.	.	0
CC(=O)Nc1cccc(-c2ccnc3c2CC(C)(C(=O)Nc2cccc(OC(F)(F)F)c2)O3)c1 (configuration not stated)	.	.	.	.	.	3
Cc1cccc(-c2cc(N3CCCN(C)CC3)n3nccc3n2)c1	.	.	.	.	.	-2
CCn1c(SCC(=O)Nc2cccc(S(=O)(=O)N(C)c3ccccc3)c2)nnc1C1CC1	-1	.	-1	11	-3	3
N=C1/C(=C/c2ccc(-c3cccc(C(=O)O)c3)o2)C(=O)N=C2SC(CC(=O)N3CCOCC3)=NN12	4	4	6	79*	-3	5
Clc1ccccc1CSc1nnc(-c2ccncc2)o1	54*	1	0	30	6	-1
Oc1ccc(/C=N/Nc2cc(N3CCOCC3)nc(N3CCOCC3)n2)cc1O	2	1	3	11	-6	3
Cc1nc(NCCCN2CCOCC2)c2oc3ccccc3c2n1	1	-2	0	4	8	-2
CCOC(=O)C1=C(COC(=O)/C=C/c2cccc(Cl)c2)NC(=O)NC1C (configuration not stated)	-1	2	-2	-2	14	1
COc1cccc2c1cc1c(=O)n(CC(=O)NCCCN3CCCCC3)nc(C)n12	-1	-60*	0	-2	4	0
